Screening results from PubChem.
Hits are enriched below; roughly 2.9% of the tested compounds scored in any of these assays.
VIM-2 inhibitor: inhibitors of Pseudomonas aeruginosa VIM-2 metallo-beta-lactamase. purified VIM-2, nitrocefin hydrolysis, epi-absorbance fluorescence. inhibition, % at 5.6 µM. 290,000 tested, 0.89% active. AID 1527;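 active = inhibition above the mean of all tested compounds plus 3 SD, cutoff set per screening run, cut at about 7.5% in these data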;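 note: red hydrolysis product quenches plate fluorescence so inhibitors raise well fluorescence; 0% = enzyme with DMSO and 100% = DMSO without enzyme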
NALP1 inh: blocks the NALP1 inflammasome reconstituted in yeast; AID 2071; inhibition, % at 10 µM; S. cerevisiae NALP1/ASC/caspase-1 growth, X-gal OD620, 72 h; 280,000 tested, 0.61% active; in the data active = inhibition mostly above about 24%, no sharp cut-off; inactive = mostly below about 32%
UBC9 SUMO inh: SUMOylation inhibition. P63279. inhibition, % at 35 µM. 290,000 tested, 0.36% active. HTRF SUMOylation assay, SAE1/SAE2 + UBC9, in vitro. AID 2006; in the data active = inhibition above about 50%, passing the limit was not always enough
Target sequence (P63279 whole entry, looked up): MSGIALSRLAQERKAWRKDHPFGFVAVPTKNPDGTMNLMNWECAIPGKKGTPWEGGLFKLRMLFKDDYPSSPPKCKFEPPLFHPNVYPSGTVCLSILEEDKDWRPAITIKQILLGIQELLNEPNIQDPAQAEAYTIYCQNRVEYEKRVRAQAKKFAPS
IMP-1 inh: inhibitors of Pseudomonas aeruginosa IMP-1 metallo-beta-lactamase; purified IMP-1, nitrocefin hydrolysis, epi-absorbance fluorescence; inhibition, % at 5.6 µM; 290,000 tested, 0.45% active;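 active = inhibition above the mean plus 3 SD of all compounds in the same screening run, cut at about 4.5% in these data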;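 note: 0% = IMP-1 with DMSO and 100% = DMSO wells lacking enzyme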
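System: purified recombinant IMP-1 beta-lactamase. Medium: Zinc- and detergent-supplemented HEPES buffer, pH 7.1. Compound: one 5.6 µM dose […]. Schedule: 15 min preincubation plus 25 min reaction at 25 °C. Technique: Epi-absorbance fluorescence, 480 nm excitation, 530 nm emission.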
FID counter: fluorescent intercalator displacement, NS3 helicase counter-screen; DNA fluorescent intercalator displacement, fluorescence; inhibition, % at 7.9 µM; 290,000 tested, 0.17% active; in the data active = inhibition above about 37%;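 note: 0% = vehicle and 100% = reference compound; higher means more ethidium bromide displaced from hairpin DNA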
Mot1-301 SUMO: inhibitors of SUMOylation pathway: yeast Mot1-301 growth rescue; 320,000 tested, 1% active; growth rescue, % at 18.8 µM; S. cerevisiae Mot1-301 growth rescue, ATP luminescence, 38.5C; percent above DMSO median, 100 means doubled;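 active = every valid replicate shows activation above 250% relative to neutral control wells; inactive = the rest, any valid replicate at or below 250%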;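 note: OY570 slx delta 5 strain wells were the positive control but not used for scaling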
Active calls of the source: *; · = no result shown.

SMILES | VIM-2 inhibitor | NALP1 inh | UBC9 SUMO inh | IMP-1 inh | FID counter | Mot1-301 SUMO
O=C(Nc1ccc2nc(-c3ccco3)c(-c3ccco3)nc2c1)N1CCCCCC1 | -3 | 22 | 58* | -2 | -18 | -4
CCCC(=O)c1ccc(N2CCC(C)CC2)c(F)c1 | 0 | 38 | 5 | 0 | -1 | 15
COC(=O)c1cnc2c(c(C)nn2C)c1OC | -1 | -16 | -1 | -4 | 1 | 44
Cc1ccc(NC(=O)Cc2ccc(Cl)cc2)nc1 | · | · | · | · | · | 19
COc1ccccc1OCC(=O)N/N=C1/SCC(=O)N1Cc1ccccc1 | -3 | 12 | 17 | 0 | -17 | 354*
COc1ccccc1NC(=O)COc1ccc(-c2nn(C)c(=O)c3ccccc23)cc1 | 6 | 2 | -5 | -1 | -34 | -18
COc1ccccc1N1CCN(C(=O)CSc2nc(N)cc(=O)[nH]2)CC1 | 0 | 41* | 9 | 0 | 1 | 38
CCN(C(=O)C(C)N1C(=O)/C(=C/c2ccco2)SC1=S)C1CCS(=O)(=O)C1 (stereo not drawn) | -2 | 11 | 38 | 7.8* | -13 | 34
COc1ccc(/C=C2\SC(=S)N(NS(=O)(=O)c3ccccc3)C2=O)c(OC)c1 | -4 | -18 | 17 | -4 | -22 | 8
C/C(=N\Nc1ncc(Cl)cc1Cl)c1ccccn1 | -2 | 45* | -3 | -3 | 0 | ·
O=C(O)c1ccc(S(=O)(=O)c2ccc(Sc3ccc(C(=O)O)c(C(=O)O)c3)cc2)cc1 | 8.9* | 2 | 14 | 3 | -6 | -12
O=C(O)c1cc(-c2ccc(/C=C3\NC(=O)N(c4ccccc4)C3=O)o2)ccc1Cl | -2 | 30* | 20 | -1 | -14 | 5
COc1ccc(OC)c(/C=C2\N=C(c3ccccc3)OC2=O)c1 | 10* | 4 | 7 | 0 | -33 | -17
Cc1cccc(CNC(=O)c2ccc3nc(Cc4ccccc4F)oc3c2)n1 | -1 | 11 | -9 | -2 | -33 | 4
Cc1cc(C)cc(N2C(=O)C3C4C=CC(C4)C3C2=O)c1 (stereo not drawn) | 2 | 38* | -1 | 1 | -2 | 5
CCOc1ncccc1C(=O)Nc1nc(SC)ns1 | 2 | -2 | 6 | -1 | -7 | -14
Cc1cc(C)c(NC(=O)CS(=O)CC(=O)Nc2ccc(-n3cnnn3)c(C)c2)c(C)c1 (stereo not drawn) | -4 | 5 | 1 | -2 | -13 | 5
COc1ccc(Nc2nnc(SCc3cc([N+](=O)[O-])cc4c3OCOC4)s2)cc1 | -7 | 44* | 28 | -5 | 1 | -14
N#C/C(=C\c1cn(Cc2cccc(F)c2)c2ccccc12)C(=O)NCc1ccco1 | 0 | 7 | 33 | -2 | -13 | 10
Cn1c(SCC(=O)NCC2CCCO2)ncc(C(=O)Nc2ccccc2)c1=O (stereo not drawn) | · | · | · | · | · | 418*
CN1CCN(C(=O)c2ccc(CS(=O)(=O)c3c(Cl)cccc3Cl)o2)CC1 | -4 | -12 | 2 | -5 | 0 | -14
CCOC(=O)/C=C/C(=O)Nc1cccc([N+](=O)[O-])c1 | -4 | 81* | -2 | 0 | 3 | 16
COc1ccc(C)cc1S(=O)(=O)N(CC(=O)N1CCCC1)c1ccc(C)cc1 | 0 | -4 | 8 | -3 | -46 | -7
Cc1ccc(C)c(NC(=O)C2CCCN2C(=O)NC2CCCCC2)c1 (stereo not drawn) | -4 | -6 | 2 | -3 | 10 | -21
COc1ccc(CNc2ccccn2)c(O)c1 | 0 | 20 | -4 | -2 | -3 | ·
SMILES | VIM-2 inhibitor | NALP1 inh | UBC9 SUMO inh | IMP-1 inh | FID counter | Mot1-301 SUMO
O=C(Nc1ccc(Cl)c(Cl)c1)Nn1cnnc1 | 0 | 15 | 67* | -2 | -3 | 51
CC1CC(C)CN(S(=O)(=O)c2ccc(C(=O)Nc3nnc(C4CC4)o3)cc2)C1 (stereo not drawn) | -9 | 9 | 6 | -4 | -62 | 158
COc1cc(/C=N/n2cc(-c3ccccc3)[nH]c2=S)cc(OC)c1O | -5 | -23 | 3 | -3 | -8 | 540*
Cc1cc(Nc2cccc(F)c2)nc(NCc2ccccc2)n1 | -1 | 72* | -26 | -3 | 22 | 79
COc1ccc(NC(=O)CN(C)C(=O)Cc2ccc(-c3ccccc3)cc2)cc1 | · | · | · | · | · | 57
N#CC1(c2ccc(NC(=O)c3ccccc3)cc2)CCCC1 | -2 | 16 | -10 | -2 | -7 | 9
Cc1ccc(NC(=O)CN2CCN(S(=O)(=O)c3cccs3)CC2)cc1S(=O)(=O)N(C)C | 0 | 9 | 16 | -1 | -22 | 7
CCCCCCCCCCOC(=O)Cn1c(COc2ccccc2)[n+](C)c2ccccc21 | -3 | 22 | 20 | -3 | 27 | 150
CN(C)c1ccc(NC(=O)c2cccc(N3C(=O)CCC3=O)c2)cc1 | -1 | 40* | 11 | -2 | -3 | -9
CC1(C)CC(=O)C2=C(C1)OC(N)=C(C#N)C2c1cn(-c2ccccc2)nc1-c1ccc(F)cc1 (stereo not drawn) | -3 | 32 | -8 | -4 | -7 | -22
O=[N+]([O-])c1ccc(N=Nc2c(Cl)cc(O)cc2Cl)cc1 | -5 | 99* | 10 | -6 | 19 | -22
CCOC(=O)c1sc2ncn(C(CC)C(=O)OC)c(=O)c2c1C (stereo not drawn) | -3 | -49 | 13 | -4 | -7 | 8
O=C(COC(=O)CCC(=O)c1ccc(F)cc1)Nc1ccc2[nH]c(=O)[nH]c2c1 | · | · | · | · | · | -13
COc1ccc(C2CC(c3ccc(OC)cc3)n3nc(N)nc3N2)cc1 (stereo not drawn) | -1 | · | 0 | -4 | -18 | -5
COCCN(C(=O)c1snc(C(N)=O)c1N)C(C(=O)NC1CCCCC1)c1ccc(OC)c(OC)c1 (stereo not drawn) | -2 | 7 | 4 | -2 | -30 | 4
CCOC(CNC(=O)c1cccn2c(=O)c3c(C)c(C)sc3nc12)OCC | 10* | 0 | 14 | -2 | -15 | 0
COCCC(=O)N1CCC(Oc2ccc(C(=O)N3C[C@@H]4CCC[C@H]3C4)cc2)CC1 | 0 | 4 | -1 | 5.1* | -47 | -21
Cc1c(C)c2c(OCC(=O)NCc3cccnc3)cc3c(c2oc1=O)CCC(C)(C)O3 | 8.8* | 24 | 33 | -4 | -22 | 90
N=c1c(C(=O)NCC2CCCO2)cc2c(=O)n3ccccc3nc2n1Cc1ccc(F)cc1 (stereo not drawn) | 9.7* | -1 | 28 | 0 | 6 | 1
COC(=O)c1[nH]c2ccc(F)cc2c1NS(=O)(=O)c1ccc(OC)cc1 | -1 | 23 | 3 | -2 | 5 | 348*
